Experimental data as given in ChEMBL document CHEMBL4513216, “Probing the Open Global Health Chemical Diversity Library for Multistage-Active Starting Points for Next-Generation Antimalarials” (ACS Infect Dis, 2020).

Test: Toxicity liver stage against HepG2, at 10uM
Format: cell-based
Set-up: test concentration 10 uM, cell line HepG2-A16-CD81EGFP
Conditions: human, HepG2-A16-CD81EGFP cells; read-out: INHIBITION
Outline: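 Uninfected HepG2-A16-CD81EGFP cells, 3 × 10^3 per well, 1536-well, plated on prespotted compound at 10 μM final, parasite-free screening media added to match infected plates; puromycin 10 μM positive, DMSO 0.5% negative; run in parallel with 48 h PbLuc assay at 37 °C, 5% CO2; viability by CellTiter-Glo luminescence, normalized to controls.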
CCOCCCNC(=O)NCc1c(C)nn(C)c1C showed a cytotoxicity at 10 µM of -5.28%. O=C(Nc1cccc2c1CCCC2)c1cccnc1N1CCCNCC1 showed a cytotoxicity at 10 µM of 6.84%. Work on CC(=O)N1N=C(c2cccs2)OC1C(=O)NCc1ccc(C)o1 (configuration not stated) yielded a cytotoxicity at 10 µM of -4.67%. With CCC(C)N1C(=O)c2ccc(C(=O)NCCc3c[nH]cn3)cc2C1=O (configuration not stated) the cytotoxicity at 10 µM was -8.64%. With OCc1cc2ccccc2nc1N1CCCCC1 the cytotoxicity at 10 µM was 14.1%. With CSc1ncccc1C(=O)NCCC(O)c1ccco1 (configuration not stated) the cytotoxicity at 10 µM was -2.93%. In the case of O=C(NCCn1ccc(-c2ccncc2)n1)C1CC1, the cytotoxicity at 10 µM is reported as -2.08%. O=C(C1CCOC1)N1C[C@H]2CN(c3ccccc3)C(=O)[C@H]2C1 (some centres not stated) showed a cytotoxicity at 10 µM of -123%. In the case of Cc1cnc(N2CCCC3(COCCN(c4ccc(C)nn4)C3)C2)nc1 (configuration not stated), the cytotoxicity at 10 µM is reported as -126%. Work on CN(C)CC(=O)N1CCCC1c1cncc(Oc2ccc(F)cc2)n1 (configuration not stated) yielded a cytotoxicity at 10 µM of -10.9%. With O=C(c1c[nH]c(=O)[nH]c1=O)N1CCCC(c2cnccn2)C1 (configuration not stated) the cytotoxicity at 10 µM was -3.58%. C[C@]1(O)CN(CCC(N)=O)CC[C@@H]1Oc1cccc(F)c1 gave a cytotoxicity at 10 µM of -0.224%. Work on Cc1nc(CNC(=O)Nc2cc(F)ccc2N2CCN(C)CC2)no1 yielded a cytotoxicity at 10 µM of -8.8%. For CCOc1ccccc1N(C)Cc1nccn1C, the cytotoxicity at 10 µM was -3.83%. In the case of CN(Cc1ccc(C(=O)O)cc1)C(=O)c1sccc1OC(F)F, the cytotoxicity at 10 µM is reported as -6.59%. For CC(C)c1csc(C2CCCN(C(=O)c3ccc(=O)n(C)c3)C2)n1 (configuration not stated), the cytotoxicity at 10 µM was -48.2%. For Cc1cccc(C(=O)N2CCN(C)CC2)c1NC(=O)c1ccncc1, the cytotoxicity at 10 µM was -10.8%. With Cc1n[nH]c(NC(=O)c2ccc(COCC(F)(F)F)cc2)c1C the cytotoxicity at 10 µM was -0.81%. With Cc1ccc(C(NC(=O)C2CC2)c2cccc(S(C)(=O)=O)c2)cc1 (configuration not stated) the cytotoxicity at 10 µM was -9.8%. For CC(C)(C)c1nc(CC(=O)Nc2cnccc2O)cs1, the cytotoxicity at 10 µM was 9.09%. Work on C=C(C)CN1CCC(NC(=O)Nc2ccc(F)c(C(=O)NC)c2)CC1 yielded a cytotoxicity at 10 µM of 5.58%. With CCc1noc(CS(=O)(=O)Cc2ccccc2Cl)n1 the cytotoxicity at 10 µM was -6.75%. With CCN(CC)C(=O)COc1nc(C(C)C)no1 the cytotoxicity at 10 µM was 3.6%. O=C(CN1CCOC(c2ccc(Cl)s2)C1)NCc1ccco1 (configuration not stated) showed a cytotoxicity at 10 µM of -3.09%. Work on CN(C)c1ccc(NC(=O)C2CN(Cc3ccccc3)CCO2)cn1 (configuration not stated) yielded a cytotoxicity at 10 µM of 4.46%. Work on O=C(Nc1nnc[nH]1)C(c1cccc(F)c1)N1CCOCC1 (configuration not stated) yielded a cytotoxicity at 10 µM of -9.07%. Molecule NC(=O)CCSCc1ccc(Br)c(F)c1 has a cytotoxicity at 10 µM of -4.81%. Work on CN(Cc1nnc2n1CCC2)S(=O)(=O)c1ccc(Br)cc1Cl yielded a cytotoxicity at 10 µM of -6.08%. Molecule CCC(=O)NC1CCCN(C(=O)Nc2cc(-c3ccccc3)on2)C1 (configuration not stated) has a cytotoxicity at 10 µM of 6.64%. In the case of CCC1CN(CC(=O)NCCC#N)CCO1 (configuration not stated), the cytotoxicity at 10 µM is reported as 2.28%. N#Cc1ccnc(SCC2CN=C(N3CCOCC3)S2)c1 (configuration not stated) showed a cytotoxicity at 10 µM of -22.9%. Molecule Cc1cccc(C(C)CNC(=O)N2CCC3(C2)OCCO3)c1 (configuration not stated) has a cytotoxicity at 10 µM of 16.1%. Molecule Cc1ccc(F)c(N2CCCC(Nc3nccn4cnnc34)C2=O)c1 (configuration not stated) has a cytotoxicity at 10 µM of -0.115%. Cc1nnc(NCC2(c3ccc(Cl)cc3Cl)CCOCC2)c(C#N)c1C gave a cytotoxicity at 10 µM of 1.98%. With COCC1c2nnn(C)c2CCN1C(=O)COc1ccccc1OC (configuration not stated) the cytotoxicity at 10 µM was -105%. Molecule O=C1CCCN1Cc1nnc2n1CCCN(C(=O)c1ccc[nH]1)C2 has a cytotoxicity at 10 µM of -107%. Cc1noc(C)c1CN1CC[C@H](OCC2CC2)[C@@H](Cc2ccccc2)C1 showed a cytotoxicity at 10 µM of -65.8%. Work on CCO[C@@H]1CCN(C(=O)c2cnc(C)cn2)[C@@H]1Cc1cnn(C)c1 yielded a cytotoxicity at 10 µM of -72.7%. Work on Cc1cc(CN2CC[C@H]3C(=O)N(c4cccnc4)CCO[C@H]3C2)no1 yielded a cytotoxicity at 10 µM of -66.8%. For O=C(c1ccoc1)N1CC[C@@H]2O[C@@H](COCc3ccccn3)CC[C@@H]21, the cytotoxicity at 10 µM was -71.1%. Work on c1cnc(N2CCCC3(CCN(Cc4ccsc4)C3)C2)nc1 (configuration not stated) yielded a cytotoxicity at 10 µM of -83.2%. Molecule CNCC[C@H]1CC(C)(C)Oc2ccc(C)cc21 has a cytotoxicity at 10 µM of 0.526%. With CCC1CC(=O)NCc2nc3sc(C)cn3c21 (configuration not stated) the cytotoxicity at 10 µM was 5.27%. For Cc1csc(N2CCN(C3CCc4ccccc4C3)CC2)n1 (configuration not stated), the cytotoxicity at 10 µM was 2.01%. With O=c1cc(N2CCCC2)cnn1CCc1cccc(F)c1 the cytotoxicity at 10 µM was -12.8%. In the case of CCN(Cc1ccncc1)C(=O)c1cc(C)c(C)c(S(N)(=O)=O)c1, the cytotoxicity at 10 µM is reported as -2.33%. With CC(C)(O)CCc1ccc(C(=O)N2CCN(CC(F)(F)F)CC2)cc1 the cytotoxicity at 10 µM was 6.16%. CNc1nc(C(=O)NCC2CCOc3ccccc3C2)cs1 (configuration not stated) showed a cytotoxicity at 10 µM of 2.53%. With CCN(CC1CCOCC1)C(=O)C1CC(=O)N(Cc2cccnc2)C1 (configuration not stated) the cytotoxicity at 10 µM was 0.719%. CC(Cn1cnc2cn(C)nc2c1=O)Oc1cccnc1 (configuration not stated) showed a cytotoxicity at 10 µM of -11.7%. CCCc1nc(N(C)CCN2CCCCCC2)c2cnn(C)c2n1 gave a cytotoxicity at 10 µM of 3.22%. For COc1ccc(OC)c(C2CCN(C(=O)C3CCN(C(C)C)CC3)C2)c1 (configuration not stated), the cytotoxicity at 10 µM was -7.49%. CCNC(=O)C1CCN(c2cc(-c3ccccc3F)nc3ccnn23)C1 (configuration not stated) gave a cytotoxicity at 10 µM of 4.31%. O=C1CC[C@@H](C(=O)N2CCc3[nH]nc(COc4cccc(Cl)c4)c3C2)N1 showed a cytotoxicity at 10 µM of -52.1%. With O=C(CO)N1CC[C@@H](N2CCN(c3ccccc3F)CC2)[C@H](O)C1 the cytotoxicity at 10 µM was -46%. Molecule CN(CCCc1cnn(C)c1)Cc1cc2n(n1)CCNC2 has a cytotoxicity at 10 µM of 11.1%. CCCc1nnc(N[C@H](C)c2ccc(OC)cc2)o1 gave a cytotoxicity at 10 µM of -19.9%. CC(C)CN1CCC(NCCNc2cccnc2)CC1 showed a cytotoxicity at 10 µM of -5.25%. In the case of CCn1cc(CN2CCCC(CO)(CCc3ccccc3)C2)c(C)n1 (configuration not stated), the cytotoxicity at 10 µM is reported as -4.63%. CCn1cc(-c2cc(C(F)F)n3nc(CC(=O)O)nc3n2)cn1 gave a cytotoxicity at 10 µM of -9.49%. Molecule CCCc1nc(C)c(C(=O)NCCn2nc3ccccn3c2=O)s1 has a cytotoxicity at 10 µM of -10.1%. Work on CNC(=O)C1CCN(CC(=O)Nc2cc(C(C)C)no2)CC1 yielded a cytotoxicity at 10 µM of -8.01%. With CC(C)(C)c1cc(NC(=O)CN2CCCC2Cn2cccn2)on1 (configuration not stated) the cytotoxicity at 10 µM was -15.3%. Molecule CC(=O)N1CCCN(C(=O)NCc2ccccn2)CC1 has a cytotoxicity at 10 µM of -7.37%. COc1c(CNCCNC(=O)c2ccc(C)cc2)c(C)nn1C gave a cytotoxicity at 10 µM of -3.39%. For CC1CN(CC(=O)Nc2cccnc2)CCN1c1nccs1 (configuration not stated), the cytotoxicity at 10 µM was -3.59%. Molecule COc1ccccc1N1CCC(CNCc2cccc(C#N)c2)C1 (configuration not stated) has a cytotoxicity at 10 µM of -5.21%. Cc1cnn(CCNCC(O)COc2c(C)ccc(C)c2C)c1 (configuration not stated) showed a cytotoxicity at 10 µM of -8.78%. CCc1n[nH]c(C2CN(C(=O)Cn3ccccc3=O)CCO2)n1 (configuration not stated) showed a cytotoxicity at 10 µM of -0.746%. CCn1cnnc1C1CCN(C(=O)COc2ccccc2)CC1 showed a cytotoxicity at 10 µM of 1.3%. CN1CCc2c(C#N)c(NCc3cccnc3)n3cnnc3c2C1 showed a cytotoxicity at 10 µM of 11.2%. Work on O=C(Nc1nc2c(s1)CNCC2)C1CC1 yielded a cytotoxicity at 10 µM of -0.0154%. Cn1cc(C(=O)NCc2cn3c(n2)CN(Cc2ccccn2)CC3)cn1 gave a cytotoxicity at 10 µM of -13.7%. Work on c1cncc(N2CCOCC3(CN(Cc4cccs4)CCO3)C2)c1 (configuration not stated) yielded a cytotoxicity at 10 µM of -79.7%. For Cc1cccc(COC[C@@]23CCC[C@@H]2CN(S(=O)(=O)N(C)C)C3)n1, the cytotoxicity at 10 µM was -6.87%. Molecule CO[C@@H]1CCN(S(=O)(=O)c2cccnc2)[C@@H]2CN(CC3CC3)C[C@@H]21 has a cytotoxicity at 10 µM of -65.7%. Molecule CN(Cc1cn2c(n1)CN(CC1CCOC1)CC2)Cc1ccco1 (configuration not stated) has a cytotoxicity at 10 µM of -82.9%. In the case of c1ccc(OC2COC3(CCN(CC4CC4)CC3)C2)nc1 (configuration not stated), the cytotoxicity at 10 µM is reported as -75.2%. c1cc(CNCc2cccc3c2OCCCO3)cc(Cn2cncn2)c1 gave a cytotoxicity at 10 µM of 8.1%. O=C(C1CC=CC1)N1C[C@@H]2CN(Cc3ccsc3)CCO[C@@H]2C1 showed a cytotoxicity at 10 µM of -87.4%. In the case of CCOc1c(OC)cc(C=Cc2ncc(C(=O)NC)s2)cc1OC, the cytotoxicity at 10 µM is reported as 1.62%. In the case of CN(C)C(=O)CN1C[C@H]2CC[C@@H](C1)N(C/C=C/c1ccc(F)cc1)C2, the cytotoxicity at 10 µM is reported as -7.65%.
